{"source": "ChEMBL document CHEMBL3352181", "about": "“Novel phenyl and pyridyl substituted derivatives of isoindolines: Synthesis, antitumor activity and DNA binding features” (Eur J Med Chem, 2014)", "key": {"HepG2 [1]": {"tested_on": "HepG2", "experiment": "Induction of cell cycle arrest on human HepG2 cells assessed as accumulation at G2/M phase at 50 uM after 24 hrs by propidium iodide staining based flow cytometry (reference value: 16.5 +/- 1.6%)", "format": "functional"}, "MCF7": {"tested_on": "MCF7", "experiment": "Antiproliferative activity against human MCF7 cells assessed as inhibition of cell proliferation after 72 hrs by MTT assay", "format": "functional, cell-based", "method_in_brief": "(§1)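 Cells grown as monolayers in DMEM with 10% FBS, 2 mM L-glutamine, penicillin/streptomycin, 37 °C, 5% CO2. Seeded at 5000/well on day 0. Compounds added after 24 h as five serial dilutions (0,01 to 100 µM), DMSO ≤0.1%, then 72 h. MTT read-out converted to percentage growth. IC50 by linear regression; quadruplicates in three experiments.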"}, "HepG2 [2]": {"tested_on": "HepG2", "experiment": "Antiproliferative activity against human HepG2 cells assessed as inhibition of cell proliferation after 72 hrs by MTT assay", "format": "functional, cell-based", "method_in_brief": "as §1"}, "HepG2 [3]": {"tested_on": "HepG2", "experiment": "Induction of cell cycle arrest on human HepG2 cells assessed as accumulation at G2/M phase at 50 uM after 48 hrs by propidium iodide staining based flow cytometry (reference value: 28.0 +/- 13.8%)", "format": "functional"}, "HepG2 [4]": {"tested_on": "HepG2", "experiment": "Induction of cell cycle arrest on human HepG2 cells assessed as accumulation at G1 phase at 50 uM after 48 hrs by propidium iodide staining based flow cytometry (reference value: 62.7 +/- 0.5%)", "format": "functional"}, "HepG2 [5]": {"tested_on": "HepG2", "experiment": "Induction of cell cycle arrest on human HepG2 cells assessed as accumulation at G2/M phase at 20 uM after 48 hrs by propidium iodide staining based flow cytometry (reference value: 28.0 +/- 13.8%)", "format": "functional"}, "HepG2 [6]": {"tested_on": "HepG2", "experiment": "Induction of cell cycle arrest on human HepG2 cells assessed as accumulation at subG1 phase at 20 uM after 48 hrs by propidium iodide staining based flow cytometry (reference value: 1.7 +/- 0.5%)", "format": "functional", "method_in_brief": "(§2)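 HepG2 or SW620 cells were seeded at 25000 per well. After 24 h they were treated, then harvested 24 or 48 h later. Attached cells were trypsinized, pooled with floating cells, PBS-washed and fixed in 70% ethanol. Cells were stained with PI 1 µg/mL plus RNase A 0.2 µg/mL, and 10 000 events were acquired by flow cytometry. Phase percentages come from DNA histograms, in duplicate, with ANOVA at p < 0.05.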"}, "HepG2 [7]": {"tested_on": "HepG2", "experiment": "Induction of cell cycle arrest on human HepG2 cells assessed as accumulation at S phase at 20 uM after 48 hrs by propidium iodide staining based flow cytometry (reference value: 9.3 +/- 13.2%)", "format": "functional", "method_in_brief": "as §2"}, "BJ": {"tested_on": "BJ", "experiment": "Antiproliferative activity against human BJ cells assessed as inhibition of cell proliferation after 72 hrs by MTT assay", "format": "cell-based", "conditions": "72 h", "method_in_brief": "as §1"}, "HepG2 [8]": {"tested_on": "HepG2", "experiment": "Induction of cell cycle arrest on human HepG2 cells assessed as accumulation at G1 phase at 20 uM after 48 hrs by propidium iodide staining based flow cytometry (reference value: 62.7 +/- 0.5%)", "format": "functional"}, "HepG2 [9]": {"tested_on": "HepG2", "experiment": "Induction of cell cycle arrest on human HepG2 cells assessed as accumulation at subG1 phase at 20 uM after 24 hrs by propidium iodide staining based flow cytometry (reference value: 2.9 +/- 1.1%)", "format": "functional", "method_in_brief": "as §2"}, "Hep G2 (human) [10]": {"tested_on": "Hep G2 (human)", "experiment": "Induction of apoptosis in human HepG2 cells assessed as induction of apoptotic bodies at 50 uM after 24 hrs by Annexin V-Fluos staining based fluorescent microscopy"}, "HepG2 [11]": {"tested_on": "HepG2", "experiment": "Induction of cell cycle arrest on human HepG2 cells assessed as accumulation at G1 phase at 50 uM after 24 hrs by propidium iodide staining based flow cytometry (reference value: 66.5 +/- 1.4%)", "format": "functional"}, "HeLa": {"tested_on": "HeLa", "experiment": "Antiproliferative activity against human HeLa cells assessed as inhibition of cell proliferation after 72 hrs by MTT assay", "format": "functional, cell-based", "method_in_brief": "as §1"}, "HepG2 [12]": {"tested_on": "HepG2", "experiment": "Induction of cell cycle arrest on human HepG2 cells assessed as accumulation at subG1 phase at 50 uM after 24 hrs by propidium iodide staining based flow cytometry (reference value: 2.9 +/- 1.1%)", "format": "functional", "method_in_brief": "as §2"}, "HepG2 [13]": {"tested_on": "HepG2", "experiment": "Induction of cell cycle arrest on human HepG2 cells assessed as accumulation at S phase at 20 uM after 24 hrs by propidium iodide staining based flow cytometry (reference value: 17.0 +/- 2.9%)", "format": "functional"}, "HepG2 [14]": {"tested_on": "HepG2", "experiment": "Induction of cell cycle arrest on human HepG2 cells assessed as accumulation at S phase at 50 uM after 24 hrs by propidium iodide staining based flow cytometry (reference value: 17.0 +/- 2.9%)", "format": "functional", "method_in_brief": "as §2"}, "Hep G2 (human) [15]": {"tested_on": "Hep G2 (human)", "experiment": "Induction of apoptosis in human HepG2 cells assessed as induction of cytoplasmic shrinkage at 50 uM after 24 hrs by Annexin V-Fluos staining based fluorescent microscopy"}, "HepG2 [16]": {"tested_on": "HepG2", "experiment": "Induction of cell cycle arrest on human HepG2 cells assessed as accumulation at subG1 phase at 50 uM after 48 hrs by propidium iodide staining based flow cytometry (reference value: 1.7 +/- 0.5%)", "format": "functional", "method_in_brief": "as §2"}, "HepG2 [17]": {"tested_on": "HepG2", "experiment": "Induction of cell cycle arrest on human HepG2 cells assessed as accumulation at S phase at 50 uM after 48 hrs by propidium iodide staining based flow cytometry (reference value: 9.3 +/- 13.2%)", "format": "functional", "method_in_brief": "as §2"}, "HepG2 [18]": {"tested_on": "HepG2", "experiment": "Induction of cell cycle arrest on human HepG2 cells assessed as accumulation at G2/M phase at 20 uM after 24 hrs by propidium iodide staining based flow cytometry (reference value: 16.5 +/- 1.6%)", "format": "functional"}, "[19]": {"experiment": "(§3) Antiproliferative activity against human SW620 cells assessed as inhibition of cell proliferation after 72 hrs by MTT assay", "format": "functional, cell-based, SW-620", "conditions": "Homo sapiens, SW-620, 72 h", "method_in_brief": "as §1"}, "SW-620": {"tested_on": "SW-620", "experiment": "as §3", "format": "functional, cell-based", "method_in_brief": "as §1"}, "HepG2 [20]": {"tested_on": "HepG2", "experiment": "Induction of cell cycle arrest on human HepG2 cells assessed as accumulation at G1 phase at 20 uM after 24 hrs by propidium iodide staining based flow cytometry (reference value: 66.5 +/- 1.4%)", "format": "functional"}}, "note": "pIC50: −log10 of the molar value. Calls of active or inactive are those of the source. No cut-off for these calls is given here.", "data": [{"smiles": "N#Cc1ccc(/N=C2\\c3ccccc3CN2c2ccc(C#N)cn2)nc1", "values": [{"measurement": "Activity", "setting": "HepG2 [1]", "result": 16.2, "unit": "%"}, {"measurement": "inhibition", "setting": "MCF7", "result": "Dose-dependent effect"}, {"measurement": "pIC50", "setting": "MCF7; Homo sapiens, MCF7, 72 h", "result": 4.15}, {"measurement": "inhibition", "setting": "HepG2 [2]", "result": "Dose-dependent effect"}, {"measurement": "pIC50", "setting": "HepG2 [2]; HepG2, 72 h", "result": 5.03}, {"measurement": "Activity", "setting": "HepG2 [3]", "result": 20.3, "unit": "%"}, {"measurement": "Activity", "setting": "HepG2 [4]", "result": 61.2, "unit": "%"}, {"measurement": "Activity", "setting": "HepG2 [5]", "result": 19.5, "unit": "%"}, {"measurement": "Activity", "setting": "HepG2 [6]", "result": 5.7, "unit": "%"}, {"measurement": "Activity", "setting": "HepG2 [7]", "result": 19.5, "unit": "%"}, {"measurement": "pIC50", "setting": "BJ; Homo sapiens, BJ", "result": 4.20}, {"measurement": "inhibition (INH)", "setting": "BJ; human, bj", "result": "Dose-dependent effect"}, {"measurement": "Activity", "setting": "HepG2 [8]", "result": 61, "unit": "%"}, {"measurement": "Activity", "setting": "HepG2 [9]", "result": 6.6, "unit": "%"}, {"measurement": "Activity", "setting": "Hep G2 (human) [10]", "result": "inactive"}, {"measurement": "Activity", "setting": "HepG2 [11]", "result": 57.4, "unit": "%"}, {"measurement": "inhibition", "setting": "HeLa", "result": "Dose-dependent effect"}, {"measurement": "pIC50", "setting": "HeLa; Homo sapiens, HeLa, 72 h", "result": 5.06}, {"measurement": "Activity", "setting": "HepG2 [12]", "result": 6.7, "unit": "%"}, {"measurement": "Activity", "setting": "HepG2 [13]", "result": 21.5, "unit": "%"}, {"measurement": "Activity", "setting": "HepG2 [14]", "result": 26.4, "unit": "%"}, {"measurement": "Activity", "setting": "Hep G2 (human) [15]", "result": "inactive"}, {"measurement": "Activity", "setting": "HepG2 [16]", "result": 8.4, "unit": "%"}, {"measurement": "Activity", "setting": "HepG2 [17]", "result": 18.5, "unit": "%"}, {"measurement": "Activity", "setting": "HepG2 [18]", "result": 20.4, "unit": "%"}, {"measurement": "pIC50", "setting": "[19]", "result": "< 4.00"}, {"measurement": "inhibition", "setting": "SW-620", "result": "Dose-dependent effect"}, {"measurement": "Activity", "setting": "HepG2 [20]", "result": 58.1, "unit": "%"}]}]}
